Reference: ChEMBL document CHEMBL1136016, “Synthesis, biological activity, and molecular modeling investigation of new pyrazolo[4,3-e]-1,2,4-triazolo[1,5-c]pyrimidine derivatives as human A(3) adenosine receptor antagonists” (J Med Chem, 2002)
Each block holds one compound with its values, some of them ahead of it.

What was measured:
Adenosine receptor A1 [1] = biological target: T1, Adenosine receptor A1 (Homo sapiens, UniProt P30542); assay: biochemical
T1 sequence (P30542 whole entry): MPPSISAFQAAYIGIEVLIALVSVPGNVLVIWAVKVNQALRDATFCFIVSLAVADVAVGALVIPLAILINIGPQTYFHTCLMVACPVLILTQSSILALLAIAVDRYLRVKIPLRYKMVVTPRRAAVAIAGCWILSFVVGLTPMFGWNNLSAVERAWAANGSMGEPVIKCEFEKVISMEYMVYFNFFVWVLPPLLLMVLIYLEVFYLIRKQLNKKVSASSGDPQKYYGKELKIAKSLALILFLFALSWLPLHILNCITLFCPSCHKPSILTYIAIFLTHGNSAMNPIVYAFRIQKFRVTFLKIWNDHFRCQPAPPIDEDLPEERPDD

Adenosine receptor A3 [2] = biological target: T2, Adenosine receptor A3 (Homo sapiens, UniProt P0DMS8); assay: Inhibition of IB-MECA agonist-mediated cAMP production in membranes of CHO cells expressing human Adenosine A3 receptor; type: functional, cell-based
T2 sequence (P0DMS8 whole entry): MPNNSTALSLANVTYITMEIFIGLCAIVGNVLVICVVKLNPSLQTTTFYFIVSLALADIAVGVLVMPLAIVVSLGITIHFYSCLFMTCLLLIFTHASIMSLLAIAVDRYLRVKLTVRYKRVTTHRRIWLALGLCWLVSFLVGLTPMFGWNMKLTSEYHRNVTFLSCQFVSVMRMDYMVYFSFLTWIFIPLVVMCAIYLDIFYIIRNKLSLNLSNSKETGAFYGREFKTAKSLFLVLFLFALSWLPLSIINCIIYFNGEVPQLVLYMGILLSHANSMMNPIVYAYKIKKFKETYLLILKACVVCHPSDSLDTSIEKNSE
How it was run: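 Human A3-CHO membranes (in 50 mM Tris HCl, 10 mM MgCl2, 1 mM EDTA, pH 7.4) were preincubated for 10 min at 37 °C with 5 µM GTP, 0.5 mM Ro 20-1724 and 2.0 IU/mL adenosine deaminase. IB-MECA (100 nM) or antagonist was then added with 1 mM ATP and forskolin for 10 min. The reaction was stopped by 2 min boiling. cAMP was measured by [3H]cAMP competitive protein binding using beef adrenal binding protein, 150 min at 4 °C.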

Adenosine receptor A3 [3] = biological target: T2, Adenosine receptor A3; assay: Displacement of [3H]MRE3008-F20 from human Adenosine A3 receptor expressed in HEK cells; range 0.13-0.20; type: cell-based, HEK293
Adenosine receptor A2b [4] = biological target: T3, Adenosine receptor A2b (Homo sapiens, UniProt P29275); assay: biochemical
T3 sequence (P29275 whole entry): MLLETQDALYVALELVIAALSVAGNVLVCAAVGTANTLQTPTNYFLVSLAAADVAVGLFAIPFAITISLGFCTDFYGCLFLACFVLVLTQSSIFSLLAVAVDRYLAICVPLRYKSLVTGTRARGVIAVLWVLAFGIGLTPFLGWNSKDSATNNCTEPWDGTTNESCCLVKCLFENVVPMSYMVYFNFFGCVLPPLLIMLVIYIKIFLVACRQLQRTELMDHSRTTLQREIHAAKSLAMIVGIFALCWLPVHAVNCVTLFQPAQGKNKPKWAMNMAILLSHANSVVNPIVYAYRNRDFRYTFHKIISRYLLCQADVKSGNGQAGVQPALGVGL

[5] = biological target: Adenosine receptors; A1 & A3 (Homo sapiens) (UniProt P30542+P0DMS8); assay: Selectivity ratio (hA1/hA3); type: protein assay
Adenosine receptor A2a [6] = biological target: T4, Adenosine receptor A2a (Homo sapiens, UniProt P29274); assay: biochemical
[7] = biological target: Adenosine receptors; A2b & A3 (Homo sapiens) (UniProt P29275+P0DMS8); assay: Selectivity ratio (h2B/hA3); type: protein assay
Adenosine receptor A2b [8] = biological target: T3, Adenosine receptor A2b; assay: Displacement of [3H]DPCPX from human Adenosine A2B receptor expressed in HEK293 cells; range 89-116; type: cell-based
How it was run: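 Membranes from HEK-293 cells with human recombinant A2B receptor. Incubation 60 min at 25 °C in 50 mM Tris HCl, 10 mM MgCl2, 1 mM EDTA, 0.1 mM benzamidine, pH 7.4, with 2 IU/mL adenosine deaminase and 40 nM [3H]DPCPX. At least six to eight test concentrations. Nonspecific binding defined with NECA. n = 3-6.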

Adenosine receptor A1 [9] = biological target: T1, Adenosine receptor A1; assay: Displacement of [3H]DPCPX from human Adenosine A1 receptor expressed in CHO cells; range 525-691; type: cell-based
Adenosine receptor A3 [10] = biological target: T2, Adenosine receptor A3; assay: biochemical
Adenosine receptor A2a [11] = biological target: T4, Adenosine receptor A2a; assay: Displacement of [3H]SCH-58261 from human Adenosine A2A receptor expressed in HEK293 cells; range 312-515; type: cell-based
Adenosine receptor A2b [12] = biological target: T3, Adenosine receptor A2b; assay: Displacement of [3H]DPCPX from human Adenosine A2B receptor expressed in HEK293 cells; range 67-141; type: cell-based
How it was run: (§1)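 Competition binding on membranes of HEK-293 cells carrying recombinant human A2B receptor. Incubation 60 min at 25 °C in 50 mM Tris HCl pH 7.4 with 10 mM MgCl2, 1 mM EDTA, 0.1 mM benzamidine and 2 IU/mL adenosine deaminase. Radioligand 40 nM [3H]DPCPX, at least six to eight test concentrations. NECA defined nonspecific binding. Bound ligand separated on glass-fibre filters and counted; n = 3-6.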

Adenosine receptor A1 [13] = biological target: T1, Adenosine receptor A1; assay: Displacement of [3H]DPCPX from human Adenosine A1 receptor expressed in CHO cells; range […]; type: cell-based
How it was run: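 Competition binding on membranes of CHO cells stably expressing human A1 receptor, resuspended in 50 mM Tris HCl pH 7.4. Incubation 120 min at 25 °C with 1 nM [3H]DPCPX, 50 µg protein per assay and at least six to eight test concentrations. CHA defined nonspecific binding. Bound ligand separated on glass-fibre filters and counted; n = 3-6.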

Adenosine receptor A3 [14] = biological target: T2, Adenosine receptor A3; assay: Displacement of [3H]MRE3008-F20 from human Adenosine A3 receptor expressed in HEK cells; range 0.23-0.40; type: cell-based, HEK293
Adenosine receptor A2a [15] = biological target: T4, Adenosine receptor A2a; assay: Displacement of [3H]SCH-58,261 from human Adenosine A2A receptor expressed in HEK293 cells; range 122-187; type: cell-based
Adenosine receptor A3 [16] = biological target: T2, Adenosine receptor A3; assay: Displacement of [3H]MRE3008-F20 from human Adenosine A3 receptor expressed in HEK cells; range 0.11-0.18; type: cell-based, HEK293
Adenosine receptor A1 [17] = biological target: T1, Adenosine receptor A1; assay: Displacement of [3H]DPCPX from human Adenosine A1 receptor expressed in CHO cells; range 248-276; type: cell-based
Adenosine receptor A2a [18] = biological target: T4, Adenosine receptor A2a; assay: Displacement of [3H]SCH-58261 from human Adenosine A2A receptor expressed in HEK293 cells; range 23-40; type: cell-based
Adenosine receptor A2b [19] = biological target: T3, Adenosine receptor A2b; assay: Displacement of [3H]DPCPX from human Adenosine A2B receptor expressed in HEK293 cells; range 118-146; type: cell-based
How it was run: as §1

Adenosine receptor A2b [20] = biological target: T3, Adenosine receptor A2b; assay: Displacement of [3H]-DPCPX from human Adenosine A2B receptor expressed in HEK293 cells; range 118-173; type: cell-based
How it was run: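 HEK-293 membranes expressing the human receptor were incubated 60 min at 25 °C. Six to eight test concentrations were used. Nonspecific binding was set with NECA. n = 3-6.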

Adenosine receptor A3 [21] = biological target: T2, Adenosine receptor A3; assay: Displacement of [3H]MRE3008-F20 from human Adenosine A3 receptor expressed in HEK cells; range 0.65-1.58; type: cell-based, HEK293
Adenosine receptor A2a [22] = biological target: T4, Adenosine receptor A2a; assay: Displacement of [3H]SCH-58261 from human Adenosine A2A receptor expressed in HEK293 cells; range 255-366; type: cell-based

T4 sequence (P29274 whole entry): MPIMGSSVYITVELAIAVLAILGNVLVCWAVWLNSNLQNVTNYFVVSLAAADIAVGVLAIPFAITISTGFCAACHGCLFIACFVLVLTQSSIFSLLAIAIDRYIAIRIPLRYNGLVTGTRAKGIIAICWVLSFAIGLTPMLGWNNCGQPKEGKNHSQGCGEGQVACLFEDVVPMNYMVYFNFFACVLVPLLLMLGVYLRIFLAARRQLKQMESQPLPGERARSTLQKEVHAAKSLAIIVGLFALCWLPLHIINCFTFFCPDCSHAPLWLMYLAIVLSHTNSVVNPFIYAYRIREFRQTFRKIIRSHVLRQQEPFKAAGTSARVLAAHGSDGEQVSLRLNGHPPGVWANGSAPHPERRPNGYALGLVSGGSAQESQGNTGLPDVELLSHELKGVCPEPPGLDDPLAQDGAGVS

SMILES: Cn1cc2c(nc(NC(=O)Nc3ccccc3)n3nc(-c4ccco4)nc23)n1
Ki (Adenosine receptor A1 [1]): 0.594 µM
IC50 (Adenosine receptor A3 [2]): 0.002 µM
Ki (Adenosine receptor A3 [3]): 0.00016 µM
Ki (Adenosine receptor A2b [4]): 0.222 µM
Ratio [5]: 3710
Ki (Adenosine receptor A2a [6]): 0.381 µM
Ratio [7]: 1390

SMILES: CCCCn1cc2c(nc(NC(=O)Cc3ccccc3)n3nc(-c4ccco4)nc23)n1
Ki (Adenosine receptor A2b [8]): 0.101 µM
Ratio [5]: 542
Ki (Adenosine receptor A1 [9]): 0.602 µM
Ki (Adenosine receptor A3 [10]): 0.00111 µM
Ki (Adenosine receptor A2a [11]): 0.4 µM
Ratio [7]: 91

SMILES: CCn1cc2c(nc(NC(=O)Nc3ccccc3Cl)n3nc(-c4ccco4)nc23)n1
Ki (Adenosine receptor A2b [12]): 0.097 µM
Ki (Adenosine receptor A1 [13]): 0.348 µM
Ratio [5]: 1160
Ki (Adenosine receptor A3 [14]): 0.0003 µM
Ratio [7]: 323
Ki (Adenosine receptor A2a [15]): 0.15 µM

Results, then the compound that gave them:

Ki (Adenosine receptor A3 [16]): 0.00014 µM
Ki (Adenosine receptor A1 [17]): 0.262 µM
Ratio [5]: 1870
Ki (Adenosine receptor A2a [18]): 0.03 µM
Ratio [7]: 943
Ki (Adenosine receptor A2b [19]): 0.132 µM
SMILES: CCn1cc2c(nc(NC(=O)Nc3ccc(C)cc3)n3nc(-c4ccco4)nc23)n1

Ki (Adenosine receptor A2b [20]): 0.143 µM
Ki (Adenosine receptor A3 [21]): 0.00101 µM
Ratio [5]: 348
Ratio [7]: 142
Ki (Adenosine receptor A2a [22]): 0.306 µM
SMILES: CCCn1cc2c(nc(NC(=O)Cc3ccccc3)n3nc(-c4ccco4)nc23)n1
